# Results taken from PubChem BioAssay AID588560 (The Scripps Research Institute Molecular Screening Center, 2011).
# Calls of active or inactive are those of the source.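 How the source made its calls: active means inhibition of 50% or more against any one of four protein arginine deiminase enzymes; inactive means the rest.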
# Assays:
# Assay in all cases: inhibitors of PAD1, PAD2, PAD3 and PAD4, late-stage follow-up, selectivity assay for PAD4 inhibitor project, biochemical, colorimetric, BAEE substrate, recombinant enzymes (AID 588560)
# [1] = molecular target: Protein-arginine deiminase type-1 (Homo sapiens) (UniProt Q9ULC6); conditions: recombinant PAD1-4, BAEE citrulline colorimetric, 15 min; PAD1; at 10 µM; hits give high values
# How it was run: (§1)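 assay system = recombinant PAD1, PAD2, PAD3 or PAD4 enzyme, one isozyme per assay | medium = Tris pH 7.6 buffer with CaCl2 and DTT | schedule = 15 min enzyme–compound preincubation plus 15 min substrate reaction, both 37 °C | detection = colorimetric citrulline detection with diacetyl monoxime/thiosemicarbazide, absorbance 540 nm | control set = DMSO-treated enzyme as uninhibited reference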
# [2] = molecular target: Protein-arginine deiminase type-2 (Homo sapiens) (UniProt Q9Y2J8); conditions: recombinant PAD1-4, BAEE citrulline colorimetric, 15 min; PAD2; at 10 µM; hits give high values
# How it was run: as §1
# [3] = molecular target: Protein-arginine deiminase type-3 (Homo sapiens) (UniProt Q9ULW8); conditions: recombinant PAD1-4, BAEE citrulline colorimetric, 15 min; PAD3; at 10 µM; hits give high values
# How it was run: as §1
# [4] = molecular target: Protein-arginine deiminase type-4 (Homo sapiens) (UniProt Q9UM07); conditions: recombinant PAD1-4, BAEE citrulline colorimetric, 15 min; PAD4; at 10 µM; hits give high values
# How it was run: as §1
# Protein-arginine deiminase type-2 (Homo sapiens), sequence (Q9Y2J8 whole entry, looked up): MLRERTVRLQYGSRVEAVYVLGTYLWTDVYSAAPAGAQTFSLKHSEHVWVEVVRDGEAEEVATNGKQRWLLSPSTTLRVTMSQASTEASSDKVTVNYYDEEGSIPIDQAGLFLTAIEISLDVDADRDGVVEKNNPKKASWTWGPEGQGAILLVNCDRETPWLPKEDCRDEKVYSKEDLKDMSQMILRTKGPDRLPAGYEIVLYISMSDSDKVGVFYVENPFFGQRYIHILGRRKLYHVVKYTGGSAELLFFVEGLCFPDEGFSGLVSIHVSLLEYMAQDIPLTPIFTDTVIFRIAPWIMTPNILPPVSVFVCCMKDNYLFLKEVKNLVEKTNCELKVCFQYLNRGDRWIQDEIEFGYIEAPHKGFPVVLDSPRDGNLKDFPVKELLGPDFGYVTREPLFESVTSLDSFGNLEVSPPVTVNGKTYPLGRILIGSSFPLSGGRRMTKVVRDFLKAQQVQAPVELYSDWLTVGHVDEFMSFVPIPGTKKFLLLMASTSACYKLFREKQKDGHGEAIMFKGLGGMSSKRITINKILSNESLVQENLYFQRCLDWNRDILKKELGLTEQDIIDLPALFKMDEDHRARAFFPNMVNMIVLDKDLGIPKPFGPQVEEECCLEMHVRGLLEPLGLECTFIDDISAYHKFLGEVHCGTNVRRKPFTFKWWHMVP
# Protein-arginine deiminase type-3 (Homo sapiens), sequence (Q9ULW8 whole entry, looked up): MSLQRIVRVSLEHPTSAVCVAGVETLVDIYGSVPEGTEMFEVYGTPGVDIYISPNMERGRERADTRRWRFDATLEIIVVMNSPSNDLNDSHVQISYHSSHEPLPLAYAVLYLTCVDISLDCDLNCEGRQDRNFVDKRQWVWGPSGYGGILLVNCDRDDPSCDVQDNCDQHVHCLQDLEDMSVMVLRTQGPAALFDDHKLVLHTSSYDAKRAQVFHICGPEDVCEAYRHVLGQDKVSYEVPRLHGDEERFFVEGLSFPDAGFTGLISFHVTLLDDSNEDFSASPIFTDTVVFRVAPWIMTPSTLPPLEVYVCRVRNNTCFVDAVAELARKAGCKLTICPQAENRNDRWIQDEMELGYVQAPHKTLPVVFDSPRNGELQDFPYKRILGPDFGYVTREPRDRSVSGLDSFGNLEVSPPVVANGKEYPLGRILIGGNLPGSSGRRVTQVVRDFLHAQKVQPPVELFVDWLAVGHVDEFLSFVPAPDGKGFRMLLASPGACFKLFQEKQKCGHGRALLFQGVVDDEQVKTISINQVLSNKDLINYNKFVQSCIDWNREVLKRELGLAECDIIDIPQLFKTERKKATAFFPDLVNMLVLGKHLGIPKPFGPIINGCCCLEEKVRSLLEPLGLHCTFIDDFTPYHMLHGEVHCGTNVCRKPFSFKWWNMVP
# Protein-arginine deiminase type-4 (Homo sapiens), sequence (Q9UM07 whole entry, looked up): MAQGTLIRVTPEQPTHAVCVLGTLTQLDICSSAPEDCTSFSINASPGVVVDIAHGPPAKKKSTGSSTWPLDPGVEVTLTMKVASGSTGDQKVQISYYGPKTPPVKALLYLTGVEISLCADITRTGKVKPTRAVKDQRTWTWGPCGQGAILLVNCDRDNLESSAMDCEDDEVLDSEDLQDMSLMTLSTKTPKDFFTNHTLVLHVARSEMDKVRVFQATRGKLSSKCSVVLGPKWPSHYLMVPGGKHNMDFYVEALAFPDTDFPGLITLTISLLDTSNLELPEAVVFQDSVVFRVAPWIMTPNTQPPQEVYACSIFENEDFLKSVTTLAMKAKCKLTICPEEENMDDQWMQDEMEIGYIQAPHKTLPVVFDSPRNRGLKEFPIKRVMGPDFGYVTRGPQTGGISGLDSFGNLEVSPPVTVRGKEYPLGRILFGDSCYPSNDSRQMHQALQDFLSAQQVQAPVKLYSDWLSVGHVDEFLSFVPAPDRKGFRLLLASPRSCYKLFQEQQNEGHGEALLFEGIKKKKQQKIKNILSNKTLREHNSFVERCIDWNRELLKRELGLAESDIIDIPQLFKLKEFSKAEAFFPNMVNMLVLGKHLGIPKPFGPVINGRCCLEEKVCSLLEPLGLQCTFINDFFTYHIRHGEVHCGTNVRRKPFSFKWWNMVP
# Protein-arginine deiminase type-1 (Homo sapiens), sequence (Q9ULC6 whole entry, looked up): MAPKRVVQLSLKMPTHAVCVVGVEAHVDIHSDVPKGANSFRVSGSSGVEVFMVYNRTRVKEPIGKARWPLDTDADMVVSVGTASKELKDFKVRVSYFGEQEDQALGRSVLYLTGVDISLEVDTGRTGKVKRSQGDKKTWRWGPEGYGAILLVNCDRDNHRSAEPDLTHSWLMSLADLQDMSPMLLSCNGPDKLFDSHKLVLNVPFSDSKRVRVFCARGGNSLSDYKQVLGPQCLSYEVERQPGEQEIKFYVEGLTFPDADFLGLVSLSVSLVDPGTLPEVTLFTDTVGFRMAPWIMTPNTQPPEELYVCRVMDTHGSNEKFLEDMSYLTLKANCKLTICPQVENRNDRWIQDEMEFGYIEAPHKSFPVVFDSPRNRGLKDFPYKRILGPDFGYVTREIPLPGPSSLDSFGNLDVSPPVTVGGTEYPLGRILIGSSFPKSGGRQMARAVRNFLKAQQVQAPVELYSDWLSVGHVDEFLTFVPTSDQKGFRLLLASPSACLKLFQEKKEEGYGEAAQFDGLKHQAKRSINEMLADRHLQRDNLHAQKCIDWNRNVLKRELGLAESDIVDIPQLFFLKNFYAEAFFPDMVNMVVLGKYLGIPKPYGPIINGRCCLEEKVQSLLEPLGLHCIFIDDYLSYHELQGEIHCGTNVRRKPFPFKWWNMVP
inhibition [1],inhibition [2],inhibition [3],inhibition [4],Structure (SMILES)
-41% (inactive),-13% (inactive),24% (inactive),,COC(=O)c1nnc(C(=O)OC)c(-c2ccc3ccccc3n2)n1
-6% (inactive),-22% (inactive),-30% (inactive),,COC(=O)c1nc(C(=O)OC)c(N)c(-c2ccccc2Br)c1C
-15% (inactive),-31% (inactive),-7% (inactive),,CCOC(=O)c1nc(C(=O)OCC)c(C(=O)OCC)c(-c2ccc(OC)c(OC)c2OCc2ccccc2)c1C
75%,92%,84%,,COC(=O)c1cccc(-c2ccc3c(n2)C(=O)C(N)=CC3=O)n1
-23% (inactive),-18% (inactive),-7% (inactive),,O=C(O)c1cccc(-c2ccc3ccc(Br)c(OCc4ccccc4)c3n2)n1
-21% (inactive),-14% (inactive),15% (inactive),,COC(=O)c1nnc(C(=O)OC)c(-c2ccc3cc(OC)ccc3n2)n1
5% (inactive),-29% (inactive),-20% (inactive),,COC(=O)c1nc(C(C)=O)c2[nH]c3ccccc3c2c1C
-38% (inactive),7% (inactive),18% (inactive),,COC(=O)c1nnc(C(=O)OC)c(-c2ccc3c([N+](=O)[O-])c(OC)ccc3n2)n1
-20% (inactive),-18% (inactive),16% (inactive),,COC(=O)c1cc(-c2ccccc2)c(C(=O)OC)c(-c2ccc3ccccc3n2)n1
50%,62%,100%,91%,COC1=C(Br)C(=O)c2nc(-c3ccccn3)ccc2C1=O
-20% (inactive),-19% (inactive),-30% (inactive),,COC(=O)c1nc(C(=O)OC)c(NC(C)=O)c(-c2ccccc2Br)c1C

# Continued, molecule first:
Structure (SMILES),inhibition [1],inhibition [2],inhibition [3],inhibition [4]
COC1=C(N)C(=O)c2ncccc2C1=O,57%,78%,100%,87%
NC1=CC(=O)c2cccnc2C1=O,70%,89%,100%,99%
NC1=CC(=O)c2ccc(-c3cc(C(=O)O)ccc3N)nc2C1=O,-13% (inactive),-19% (inactive),8% (inactive),13% (inactive)
NC1=CC(=O)c2ccc(-c3ccccn3)nc2C1=O,73%,101%,90%,
NC1=CC(=O)c2ccc(-c3cccc(C(=O)O)n3)nc2C1=O,71%,85%,97%,98%
NC1=C(N)C(=O)c2ccccc2C1=O,22% (inactive),28% (inactive),44% (inactive),43% (inactive)
COC(=O)c1nc(-c2ccc3c(n2)C(=O)C(Br)=CC3=O)c2[nH]c3ccccc3c2c1C,-24% (inactive),-15% (inactive),-16% (inactive),
O=C1C(O)=C(O)C(=O)c2ncccc21,39% (inactive),41% (inactive),96%,83%
COc1ccc2nc(C#N)ccc2c1[N+](=O)[O-],-24% (inactive),2% (inactive),16% (inactive),
COc1ccc2nc(C#N)ccc2c1,-37% (inactive),35% (inactive),8% (inactive),
COC1=C(I)C(=O)c2nc(C#N)ccc2C1=O,60%,63%,98%,97%
O=C1C(Br)=CC(=O)c2ncccc21,-57% (inactive),12% (inactive),10% (inactive),10% (inactive)
COC1=C(Br)C(=O)c2ncccc2C1=O,75%,88%,7% (inactive),
COc1ccc2ncccc2c1[N+](=O)[O-],-12% (inactive),17% (inactive),19% (inactive),
O=C1C=C(Br)C(=O)c2ncccc21,-17% (inactive),14% (inactive),76%,56%
COC(=O)c1cccc(-c2ccc3ccc(Br)c(O)c3n2)n1,-5% (inactive),-22% (inactive),-28% (inactive),
COC1=CC(=O)c2nc(C#N)ccc2C1=O,68%,88%,99%,97%
COC(=O)c1cccc(-c2ccc3c(n2)C(=O)C(Br)=CC3=O)n1,0% (inactive),-26% (inactive),-43% (inactive),
